# PTEN del growth – suppresses growth of cells with PTEN deletion; HCT116 PTEN-null viability, CellTiter-Glo, 60 h; active compounds read low; 140,000 compounds, 1.2% hits; viability, % at 10 µM;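 active means viability at or below a set limit, 4 SD under the median of all tested compounds, cut at about 3.7% in these data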;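 further: PTEN knockout HCT116 line with beta catenin targeted HCT116 as companion control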
# HCT116 bCat-KO – beta-catenin-lacking colon tumor cell growth suppression; 140,000 compounds, 1.5% hits; viability, % at 10 µM; AID 818; HCT116 beta-catenin knockout viability, CellTiter-Glo, 60 h; active compounds read low;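 active means viability at or under a set limit, the compound median less 4 SD, cut at about 6% in these data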;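 further: 0% = Hyamine 1622 control at 20 µM and 100% = untreated cell control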
# H69AR growth 86K – blocks growth of human H69AR lung tumor cells; H69AR lung tumor viability, ATP luminescence, 72 h; active compounds read low; viability, % at 10 µM; 85,000 compounds, 6% hits;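 active means viability at or below 40%; inactive means viability above 40%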;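 further: multidrug resistant small cell line overexpressing MRP-1 efflux transporter; 100% = mean luminescence of untreated control wells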
# Fibroblast inh – blocks proliferation of human lung fibroblasts | LL 47 human lung fibroblast viability, ATP luminescence; active compounds read low | viability, % at 10 µM | 85,000 compounds, 1.1% hits | AID 719;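 active means viability at or below 50% in the single dose screen; inactive means viability above 50%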;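 further: compound exposure lasted 72 h before the ATP readout; 100% = median luminescence of untreated cell-only wells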
#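 Material: Human LL 47 lung fibroblast cells | Input: 1,150 cells/well | Buffer or medium: IMEM plus 15% FBS | Compound dosing: 0.1% DMSO in all compound wells | Times: Overnight cell rest, 72 h compound treatment at 37 °C | Signal: CellTiter-Glo luminescence measuring cellular ATP | Measure: % viability versus median cells-only luminescence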
# HUVEC prolif 384 – blocks proliferation of human endothelial cells. viability, % at 10 µM (by protocol). 86,000 compounds, 1.1% hits. HUVEC proliferation, CellTiter-Glo luminescence, 72 h; active compounds read low;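 active means viability at or below 30%; inactive means viability above 30%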;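 further: 100% = median luminescence of DMSO-only cell control wells on each plate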
# * hit, by the source's call; . = no result shown. This is one part of a sample in which hits are shown more often than they occur.
SMILES,PTEN del growth,HCT116 bCat-KO,H69AR growth 86K,Fibroblast inh,HUVEC prolif 384
Cc1nnc(SCc2ccc(Cl)cc2)n1CC1CCCO1 (configuration not stated),84,96,103,97,95
C=CCn1c(CCC(=O)O)ccc1-c1ccccc1,102,98,91,97,89
CCOC(=O)/C(=C\c1ccc(OC(F)F)cc1)C1=Nn2c(nnc2-c2ccc(Cl)cc2)SC1,2.1*,1.4*,.,.,.
CCN(CC)CCNc1c2c(c(C#N)c3nc4ccccc4n13)CCCC2,3.6*,8,33*,90,91
CC1(C)Cc2nc3sc4c(=O)n(CC(=O)NCc5ccco5)cnc4c3cc2CO1,40,43,22*,83,68
CN1CCC/C1=C/C=C1\SC(=S)NC1=O,86,100,.,.,.
CCc1ccc2c(c1)C1(NN=C(c3cccc4ccccc34)S1)C(=O)N2 (configuration not stated),11,10,19*,34*,35
COc1ccc(C(=O)NCCc2c[nH]c3ccccc23)cc1S(=O)(=O)N1CCOCC1,76,85,69,93,87
Cc1nc(NCc2ccco2)c2c(C)c(C)sc2n1,2.2*,1.7*,34*,27*,3.5*
O=C(Nc1nnc(-c2ccc3c(c2)CCCC3)o1)c1ccccc1,11,13,38*,64,23*
O=C(N/N=C\c1c(O)ccc2ccccc12)c1ccc(Cn2cccn2)o1,5,5.6*,.,.,.
CCCCCCn1c(C)nc2c(c1=O)c1nc3ccccc3nc1n2/N=C/c1ccco1,71,74,3.8*,99,18*
Oc1cccc2ccc[n+](CC(O)Cn3c4ccccc4c4ccccc43)c12 (configuration not stated),67,62,.,.,.
CCCc1ccc(Oc2cn[nH]c2-c2ccc(O)c(C)c2O)cc1,52,39,82,96,56
COc1ccc(/C=C(/NC(=O)c2ccccc2)C(=O)NC2CCS(=O)(=O)C2)cc1 (configuration not stated),98,95,.,.,.
CC(C)(C)C(=O)Cn1c(=N)n(Cc2ccccc2)c2ccccc21,79,83,38*,91,113
CCOC(=O)Nc1ccc(C)cc1Br,0.2*,0.4*,109,107,104
O=C(Nc1ccc(-c2nc3ccccc3o2)c(O)c1)c1cc(-n2cnnc2)ccc1Cl,61,82,21*,99,95
Cc1cccc(NC(=O)CSc2nnc([C@@H](N)Cc3ccccc3)o2)c1C,94,97,102,98,92
CCn1c(/C=C/Nc2ccccc2)[n+](CC)c2ccc(Cl)cc21,47,47,.,.,.
COCCn1c(=NC(=O)c2cc(Cl)sc2Cl)sc2cc(S(N)(=O)=O)ccc21,2.3*,8,.,.,.
Cc1cccc(N2CCN(C(=O)Cc3cn(C)c4ccccc34)CC2)c1C,26,29,18*,89,71
CCC(C(=O)OCC(=O)Nc1cc(Cl)cc(Cl)c1)c1ccccc1 (configuration not stated),77,80,.,.,.
COc1cccc(NC(=O)Cn2cnc3sc(C)c(S(=O)(=O)N4CCCCC4)c3c2=O)c1,89,88,92,97,95
CCCN(CCC)C(=O)C[n+]1cccc(/C=N/O)c1,92,93,.,.,.
SMILES,PTEN del growth,HCT116 bCat-KO,H69AR growth 86K,Fibroblast inh,HUVEC prolif 384
O=C(O)c1ccc(Br)c(S(=O)(=O)N2CCCC2)c1,91,84,94,88,98
O=C(NC(C(=O)c1ccccc1)N1CCCCC1)c1ccccc1 (configuration not stated),85,101,.,.,.
CC(C)c1nc(-c2c(N)n(C)c(=O)n(C)c2=O)sc1C(=O)C(C)(C)C,100,105,96,102,99
Cc1oc(-c2cccc(Cl)c2)nc1CN1CCC(C(=O)NCc2cccnc2)CC1,89,83,91,103,97
O=C1NN(c2ccc(Cl)c(Cl)c2)C(=O)/C1=C/c1cccc(OC(=O)c2cccs2)c1,105,100,5.4*,93,51
c1coc(C2Nc3cccc4cccc(c34)N2)c1,89,92,6.7*,98,78
CCOC(=O)C1CCN(C(c2cc3ccc(C)cc3[nH]c2=O)c2nnnn2C2CCCCC2)CC1 (configuration not stated),92,92,94,97,97
COc1ccc(N=c2oc3c(OC)cccc3cc2C(=O)NCc2ccco2)c(OC)c1,4,1.8*,100,77,63
Cc1sc2nc(NCCO)[nH]c(=O)c2c1C,84,85,99,101,94
Oc1ccc(C2Nc3cccc4cccc(c34)N2)c(O)c1,81,95,17*,83,82
CCOC(=O)Cn1c(=NC(=O)c2ccc([N+](=O)[O-])s2)sc2ccccc21,29,49,.,.,.
COc1ccc(-c2cc(-c3ccc(OC)cc3)nc(-c3ccc4c(c3)NC(=O)CO4)c2)cc1,2.4*,2.7*,.,.,.
CCOC(=O)c1ccc(/C=C2/C=C(c3ccccc3)N(c3ccc(Cl)c(C(=O)O)c3)C2=O)cc1,11,11,.,.,.
CCOc1cc(S(=O)(=O)NCc2ccc(OC)cc2)c(OCC)cc1-n1cnnn1,33,48,22*,56,58
CN1CCN(c2nc(NCCOC34CC5CC(CC(C5)C3)C4)nc(OCC(F)(F)F)n2)CC1,26,30,1.9*,56,9.5*
Fc1ccc(Sc2ccccc2CNC2=NCCN2)cc1,48,40,.,.,.
CC1=C(C)/C(=N\OS(=O)(=O)c2ccc(C)cc2)C=CC1=O,1.7*,1.8*,.,.,.
CCCCCCC(=O)Nc1ccc(C(=O)N/N=C/c2cccnc2)cc1,90,95,.,.,.
Cc1cc([N+](=O)[O-])ccc1NC(=S)NC(=O)Cc1ccccc1,96,95,110,114,122
CCOC(=O)Nc1nc(-c2ccc(Cl)cc2Cl)cs1,70,76,.,.,.
Cc1ccc(S(=O)(=O)Nc2ccc(-c3csc(-c4ccccc4)n3)cc2)cc1,2.4*,2.7*,.,.,.
Cc1[nH]n(-c2ccccc2)c(=O)c1/C=N/NC(=O)COc1ccccc1[N+](=O)[O-],16,24,.,.,.
CCOc1ccc(-c2nn(-c3ccccc3)cc2/C=C2\SC(N)=NC2=O)cc1C,0.7*,1.1*,.,.,.
CCCC(C)NC(=O)COc1ccc(S(=O)(=O)c2ccc(OCC(=O)NC(C)CCC)cc2)cc1 (configuration not stated),84,95,.,.,.
O=c1oc2ccccc2cc1-c1csc(Nc2nc3ccc(F)cc3s2)n1,68,80,.,.,.
SMILES,PTEN del growth,HCT116 bCat-KO,H69AR growth 86K,Fibroblast inh,HUVEC prolif 384
CCN1CCN(C(=S)c2ccc(OCC(=O)N3CCOCC3)cc2)CC1,117,93,77,105,95
FC(F)(F)c1ccc(N2CCOCC2)c(Nc2nc3ccccc3n3cnnc23)c1,0.4*,0.8*,.,.,.
Cc1cc(C(=O)Nc2sc3c(c2C#N)CCCC3)no1,71,59,27*,96,80
O=C(Cc1cccs1)NNC(=O)c1ccc(F)cc1,90,87,.,.,.
Cc1nn(Cc2ccc(Cl)cc2Cl)c(Cl)c1/C=N/NC(=O)CNc1cccc(C(F)(F)F)c1,2.3*,1.8*,.,.,.
O=C(COc1ccccc1)Nc1nnc(-c2ccc3c(c2)CCCC3)o1,108,102,76,99,91
